Laboratory results reported in ChEMBL document CHEMBL1142148, “Antibiotic susceptibility profile of bifidobacteria as affected by oxgall, acid, and hydrogen peroxide stress” (2007).
Values after ≈ are worked out from the molar mass of the structure shown.

Assays:
[1] = system: Bifidobacterium thermophilum; assay: Antimicrobial activity against 60 min 1 M HCl-stressed Bifidobacterium thermophilum ATCC 25866 after 18 hrs; assay type: functional
Method in brief: (§1)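 Mid-log MRS culture pelleted and resuspended in MRS broth brought to pH 2.0 with 1 M HCl, held anaerobically at 37°C for 60 min, then subcultured in MRS (pH 6.5) for 24 h anaerobically before MIC testing by broth microdilution (as for unstressed cells). Table footnote gives 18 h anaerobic regrowth after the stress. MIC is the median of four repetitions.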

Bifidobacterium longum [2] = assay: Antimicrobial activity against 90 mins hydrogen peroxide-stressed Bifidobacterium longum ATCC 15707 after 18 hrs; assay type: functional
Method in brief: (§2)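 Stress applied for 90 min at 37°C under anaerobic conditions, using MRS (initial pH 6.5) containing H2O2 at each strain's own inhibitory concentration. The H2O2 level was set beforehand by microplate tolerance testing. Challenged cells were regrown in MRS for 24 h (footnote: 18 h) before MIC testing by broth microdilution. Median of four repetitions.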

[3] = system: Bifidobacterium thermophilum; assay: Antimicrobial activity against 90 mins oxgall-stressed Bifidobacterium thermophilum ATCC 25866 after 18 hrs; assay type: functional
Method in brief: (§3)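 Cells pelleted from mid-log MRS culture and resuspended in MRS (initial pH 6.5) with 0.3% (wt/vol) oxgall for 90 min anaerobically at 37°C. They were then regrown in MRS pH 6.5 for 24 h (footnote: 18 h) anaerobically and tested for MIC by the same broth microdilution assay. Median of four repetitions.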

Bifidobacterium longum [4] = assay: Antimicrobial activity against Bifidobacterium longum R0175; assay type: functional
Method in brief: (§4)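 Broth microdilution in MRS plus 0.05% L-cysteine-HCl. Mid-log culture adjusted to OD650 0.1, giving about 2.5 × 10^4 to 5.0 × 10^4 CFU/well, then added to twofold serial dilutions of agent. Plates incubated anaerobically at 37°C for 18 h and read at OD650. MIC is the lowest concentration matching the uninoculated blank OD, taken as the median of four repeats.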

Bifidobacterium bifidum [5] = assay: Antimicrobial activity against 90 mins oxgall-stressed Bifidobacterium bifidum R0071 after 18 hrs; assay type: functional; method in brief: as §3
Bifidobacterium longum [6] = assay: Antimicrobial activity against 60 min 1 M HCl-stressed Bifidobacterium longum R0175 after 18 hrs; assay type: functional; method in brief: as §1
Bifidobacterium breve [7] = assay: Antimicrobial activity against 90 mins hydrogen peroxide-stressed Bifidobacterium breve R0070 after 18 hrs; assay type: functional; method in brief: as §2
[8] = system: Bifidobacterium pseudolongum; assay: Antimicrobial activity against 60 min 1 M HCl-stressed Bifidobacterium pseudolongum ATCC 25562 after 18 hrs; assay type: functional; method in brief: as §1
[9] = Antimicrobial activity against Bifidobacterium infantis ATCC 15697; assay type: functional, Bifidobacterium longum subsp. infantis; details: Bifidobacterium longum; method in brief: as §4
Bifidobacterium bifidum [10] = assay: Antimicrobial activity against 90 mins oxgall-stressed Bifidobacterium bifidum ATCC 15696 after 18 hrs; assay type: functional; method in brief: as §3
Bifidobacterium longum [11] = assay: Antimicrobial activity against 90 mins hydrogen peroxide-stressed Bifidobacterium longum ATCC 15708 after 18 hrs; assay type: functional; method in brief: as §2
Bifidobacterium longum [12] = assay: Antimicrobial activity against 90 mins hydrogen peroxide-stressed Bifidobacterium longum R0175 after 18 hrs; assay type: functional; method in brief: as §2
Bifidobacterium longum [13] = assay: Antimicrobial activity against Bifidobacterium longum ATCC 15707; assay type: functional; method in brief: as §4
Bifidobacterium bifidum [14] = assay: Antimicrobial activity against Bifidobacterium bifidum BB12; assay type: functional; method in brief: as §4
Bifidobacterium longum [15] = assay: Antimicrobial activity against 90 mins oxgall-stressed Bifidobacterium longum R0175 after 18 hrs; assay type: functional; method in brief: as §3
[16] = system: Bifidobacterium pseudolongum; assay: Antimicrobial activity against Bifidobacterium pseudolongum ATCC 25562; assay type: functional; method in brief: as §4
Bifidobacterium longum [17] = assay: Antimicrobial activity against Bifidobacterium longum P/N 601377; assay type: functional; method in brief: as §4
Bifidobacterium breve [18] = assay: Antimicrobial activity against Bifidobacterium breve ATCC 15700; assay type: functional; method in brief: as §4
Bifidobacterium bifidum [19] = assay: Antimicrobial activity against 90 mins oxgall-stressed Bifidobacterium bifidum BB12 after 18 hrs; assay type: functional; method in brief: as §3
Bifidobacterium animalis [20] = assay: Antimicrobial activity against 90 mins hydrogen peroxide-stressed Bifidobacterium animalis ATCC 27536 after 18 hrs; assay type: functional; method in brief: as §2
Bifidobacterium longum [21] = assay: Antimicrobial activity against 90 mins oxgall-stressed Bifidobacterium longum ATCC 15707 after 18 hrs; assay type: functional; method in brief: as §3
Bifidobacterium breve [22] = assay: Antimicrobial activity against 90 mins oxgall-stressed Bifidobacterium breve R0070 after 18 hrs; assay type: functional; method in brief: as §3
Bifidobacterium longum [23] = assay: Antimicrobial activity against 60 min 1 M HCl-stressed Bifidobacterium longum ATCC 15707 after 18 hrs; assay type: functional; method in brief: as §1
Bifidobacterium bifidum [24] = assay: Antimicrobial activity against Bifidobacterium bifidum R0071; assay type: functional; method in brief: as §4
Bifidobacterium bifidum [25] = assay: Antimicrobial activity against 60 min 1 M HCl-stressed Bifidobacterium bifidum BB12 after 18 hrs; assay type: functional; method in brief: as §1
Bifidobacterium breve [26] = assay: Antimicrobial activity against 60 min 1 M HCl-stressed Bifidobacterium breve ATCC 15700 after 18 hrs; assay type: functional; method in brief: as §1
Bifidobacterium bifidum [27] = assay: Antimicrobial activity against 60 min 1 M HCl-stressed Bifidobacterium bifidum R0071 after 18 hrs; assay type: functional; method in brief: as §1
Bifidobacterium bifidum [28] = assay: Antimicrobial activity against Bifidobacterium bifidum ATCC 15696; assay type: functional; method in brief: as §4
Bifidobacterium breve [29] = assay: Antimicrobial activity against 60 min 1 M HCl-stressed Bifidobacterium breve R0070 after 18 hrs; assay type: functional; method in brief: as §1
Bifidobacterium animalis [30] = assay: Antimicrobial activity against Bifidobacterium animalis ATCC 27536; assay type: functional; method in brief: as §4
Bifidobacterium breve [31] = assay: Antimicrobial activity against Bifidobacterium breve R0070; assay type: functional; method in brief: as §4
Bifidobacterium longum [32] = assay: Antimicrobial activity against 60 min 1 M HCl-stressed Bifidobacterium longum P/N 601377 after 18 hrs; assay type: functional; method in brief: as §1
Bifidobacterium animalis [33] = assay: Antimicrobial activity against 90 mins oxgall-stressed Bifidobacterium animalis ATCC 27536 after 18 hrs; assay type: functional; method in brief: as §3
Bifidobacterium longum [34] = assay: Antimicrobial activity against 90 mins hydrogen peroxide-stressed Bifidobacterium longum P/N 601377 after 18 hrs; assay type: functional; method in brief: as §2
Bifidobacterium longum [35] = assay: Antimicrobial activity against 90 mins oxgall-stressed Bifidobacterium longum ATCC 15708 after 18 hrs; assay type: functional; method in brief: as §3
Bifidobacterium animalis [36] = assay: Antimicrobial activity against 60 min 1 M HCl-stressed Bifidobacterium animalis ATCC 27536 after 18 hrs; assay type: functional; method in brief: as §1
Bifidobacterium breve [37] = assay: Antimicrobial activity against 90 mins oxgall-stressed Bifidobacterium breve ATCC 15700 after 18 hrs; assay type: functional; method in brief: as §3
[38] = system: Bifidobacterium thermophilum; assay: Antimicrobial activity against 90 mins hydrogen peroxide-stressed Bifidobacterium thermophilum ATCC 25866 after 18 hrs; assay type: functional; method in brief: as §2
[39] = Antimicrobial activity against 90 mins oxgall-stressed Bifidobacterium infantis ATCC 15697 after 18 hrs; assay type: functional, Bifidobacterium longum subsp. infantis; details: Bifidobacterium longum; method in brief: as §3
Bifidobacterium breve [40] = assay: Antimicrobial activity against 90 mins hydrogen peroxide-stressed Bifidobacterium breve ATCC 15700 after 18 hrs; assay type: functional; method in brief: as §2
Bifidobacterium longum [41] = assay: Antimicrobial activity against 90 mins oxgall-stressed Bifidobacterium longum P/N 601377 after 18 hrs; assay type: functional; method in brief: as §3
Bifidobacterium longum [42] = assay: Antimicrobial activity against Bifidobacterium longum ATCC 15708; assay type: functional; method in brief: as §4
[43] = Antimicrobial activity against 60 min 1 M HCl-stressed Bifidobacterium infantis ATCC 15697 after 18 hrs; assay type: functional, Bifidobacterium longum subsp. infantis; details: Bifidobacterium longum; method in brief: as §1
Bifidobacterium bifidum [44] = assay: Antimicrobial activity against 90 mins hydrogen peroxide-stressed Bifidobacterium bifidum R0071 after 18 hrs; assay type: functional; method in brief: as §2
[45] = system: Bifidobacterium thermophilum; assay: Antimicrobial activity against Bifidobacterium thermophilum ATCC 25866; assay type: functional; method in brief: as §4
Bifidobacterium bifidum [46] = assay: Antimicrobial activity against 90 mins hydrogen peroxide-stressed Bifidobacterium bifidum BB12 after 18 hrs; assay type: functional; method in brief: as §2
[47] = system: Bifidobacterium pseudolongum; assay: Antimicrobial activity against 90 mins oxgall-stressed Bifidobacterium pseudolongum ATCC 25562 after 18 hrs; assay type: functional; method in brief: as §3

MIC [1]: 3.9 µg/mL (≈ 11.2 µM) | MIC (Bifidobacterium longum [2]): 0.98 µg/mL (≈ 2.8 µM) | MIC [3]: 1.9 µg/mL (≈ 5.44 µM) | MIC (Bifidobacterium longum [4]): 7.8 µg/mL (≈ 22.3 µM) | MIC (Bifidobacterium bifidum [5]): 0.98 µg/mL (≈ 2.8 µM) | MIC (Bifidobacterium longum [6]): 0.98 µg/mL (≈ 2.8 µM) | MIC (Bifidobacterium breve [7]): 0.98 µg/mL (≈ 2.8 µM) | MIC [8]: 0.98 µg/mL (≈ 2.8 µM) | MIC [9]: 7.8 µg/mL (≈ 22.3 µM) | MIC (Bifidobacterium bifidum [10]): 0.98 µg/mL (≈ 2.8 µM) | MIC (Bifidobacterium longum [11]): 3.9 µg/mL (≈ 11.2 µM) | MIC (Bifidobacterium longum [12]): 1.9 µg/mL (≈ 5.44 µM) | MIC (Bifidobacterium longum [13]): 15.6 µg/mL (≈ 44.6 µM) | MIC (Bifidobacterium bifidum [14]): 31.2 µg/mL (≈ 89.3 µM) | MIC (Bifidobacterium longum [15]): 0.98 µg/mL (≈ 2.8 µM) | MIC [16]: 3.9 µg/mL (≈ 11.2 µM) | MIC (Bifidobacterium longum [17]): 0.98 µg/mL (≈ 2.8 µM) | MIC (Bifidobacterium breve [18]): 3.9 µg/mL (≈ 11.2 µM) | MIC (Bifidobacterium bifidum [19]): 0.98 µg/mL (≈ 2.8 µM) | MIC (Bifidobacterium animalis [20]): 3.9 µg/mL (≈ 11.2 µM) | MIC (Bifidobacterium longum [21]): 0.98 µg/mL (≈ 2.8 µM) | MIC (Bifidobacterium breve [22]): 0.98 µg/mL (≈ 2.8 µM) | MIC (Bifidobacterium longum [23]): 3.9 µg/mL (≈ 11.2 µM) | MIC (Bifidobacterium bifidum [24]): 1.9 µg/mL (≈ 5.44 µM) | MIC (Bifidobacterium bifidum [25]): 0.98 µg/mL (≈ 2.8 µM) | MIC (Bifidobacterium breve [26]): 0.98 µg/mL (≈ 2.8 µM) | MIC (Bifidobacterium bifidum [27]): 0.98 µg/mL (≈ 2.8 µM) | MIC (Bifidobacterium bifidum [28]): 0.98 µg/mL (≈ 2.8 µM) | MIC (Bifidobacterium breve [29]): 3.9 µg/mL (≈ 11.2 µM) | MIC (Bifidobacterium animalis [30]): 15.6 µg/mL (≈ 44.6 µM) | MIC (Bifidobacterium breve [31]): 15.6 µg/mL (≈ 44.6 µM) | MIC (Bifidobacterium longum [32]): 0.98 µg/mL (≈ 2.8 µM) | MIC (Bifidobacterium animalis [33]): 0.98 µg/mL (≈ 2.8 µM) | MIC (Bifidobacterium longum [34]): 0.98 µg/mL (≈ 2.8 µM) | MIC (Bifidobacterium longum [35]): 0.98 µg/mL (≈ 2.8 µM) | MIC (Bifidobacterium animalis [36]): 0.98 µg/mL (≈ 2.8 µM) | MIC (Bifidobacterium breve [37]): 3.9 µg/mL (≈ 11.2 µM) | MIC [38]: 3.9 µg/mL (≈ 11.2 µM) | MIC [39]: 0.98 µg/mL (≈ 2.8 µM) | MIC (Bifidobacterium breve [40]): 3.9 µg/mL (≈ 11.2 µM) | MIC (Bifidobacterium longum [41]): 0.98 µg/mL (≈ 2.8 µM) | MIC (Bifidobacterium longum [42]): 7.8 µg/mL (≈ 22.3 µM) | MIC [43]: 0.98 µg/mL (≈ 2.8 µM) | MIC (Bifidobacterium bifidum [44]): 0.98 µg/mL (≈ 2.8 µM) | MIC [45]: 0.98 µg/mL (≈ 2.8 µM) | MIC (Bifidobacterium bifidum [46]): 0.98 µg/mL (≈ 2.8 µM) | MIC [47]: 0.98 µg/mL (≈ 2.8 µM)
SMILES: CC1(C)S[C@@H]2[C@H](NC(=O)[C@H](N)c3ccccc3)C(=O)N2[C@H]1C(=O)O [AMPICILLIN]
